PDI turbidity: inhibitors of human protein disulfide isomerase; inhibition, % at 10 µM; AID 588391; 350,000 tested, 0.052% active; P07237; PDI insulin aggregation turbidity, A650, 90 min;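 active = mean inhibition across replicates of 30% or more, whatever share of single replicates reach that level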
TbMetRS inhib: blocks T. brucei methionyl-tRNA synthetase activity. purified T. brucei MetRS, ATP depletion, Kinase-Glo luminescence. inhibition, % at 11.9 µM. 360,000 tested, 0.4% active. AID 624268;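 active = inhibition above a per-plate cutoff of the control wells' mean inhibition plus 3 SD, cut at about 5.5% in these data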;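 note: 0% = DMSO wells median and 100% = median of wells with control inhibitor compound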
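System: purified T. brucei MetRS enzyme / Detection: Kinase-Glo luciferase luminescence reporting remaining unconsumed ATP / Medium: HEPES buffer with MgCl2, KCl, DTT, spermine, BSA, pyrophosphatase / Replication: singlicate, one well per compound / Evaluation: percent inhibition relative to median high and low control wells / Schedule: 2 h aminoacylation at 25 °C after 15 min preincubation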
ERp5 block: inhibitors of human ERp5; 350,000 tested, 0.05% active; inhibition, % at 9.99 µM; ERp5 insulin aggregation, absorbance 650 nm, 90 min; Q15084;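 active = mean replicate inhibition above about 25%, with every replicate also reaching it, limit read from the data, passing the limit was not always enough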
Target sequence (Q15084 whole entry, looked up): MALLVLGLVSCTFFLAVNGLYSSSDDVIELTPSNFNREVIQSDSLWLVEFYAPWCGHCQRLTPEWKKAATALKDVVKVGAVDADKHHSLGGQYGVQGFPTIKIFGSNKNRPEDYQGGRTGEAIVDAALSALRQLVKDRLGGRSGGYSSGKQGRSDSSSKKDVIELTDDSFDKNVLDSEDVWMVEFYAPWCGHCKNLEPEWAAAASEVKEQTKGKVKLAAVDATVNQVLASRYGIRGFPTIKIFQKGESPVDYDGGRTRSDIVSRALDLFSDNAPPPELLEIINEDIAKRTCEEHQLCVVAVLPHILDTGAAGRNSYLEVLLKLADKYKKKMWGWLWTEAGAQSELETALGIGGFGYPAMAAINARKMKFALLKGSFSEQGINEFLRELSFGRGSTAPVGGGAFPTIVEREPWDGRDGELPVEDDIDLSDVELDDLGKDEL
TbMetRS confirm: confirmation of Trypanosoma brucei MetRS inhibitors; AID 624412; 1,400 tested, 93% active; shares compounds with TbMetRS inhib; inhibition, % at 11.9 µM; T. brucei MetRS enzyme, luminescence (ATP depletion); in the data active = inhibition above about 7%
Jurkat tox: counter-screen for T. brucei MetRS inhibitors: Jurkat cell cytotoxicity | Jurkat cells viability, ATP luminescence | AID 624413 | shares compounds with TbMetRS inhib | inhibition, % at 8.3 µM | 1,400 tested, 12% active; in the data active = inhibition above about 15%;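 note: 0% = vehicle and 100% = reference inhibitor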
TbMetRS FP orth: orthogonal test for Trypanosoma brucei MetRS inhibitors; 1,400 tested, 44% active; inhibition, % at 11.9 µM; purified T. brucei MetRS, fluorescence polarization; shares compounds with TbMetRS inhib; in the data active = inhibition above about 17%;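 note: 0% = vehicle wells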
* = called active by the depositor; · = not tested or not shown; ! = a repeat was not active. An excerpt weighted towards active compounds, which were near 0.4% of everything screened.

SMILES	PDI turbidity	TbMetRS inhib	ERp5 block	TbMetRS confirm	Jurkat tox	TbMetRS FP orth
COc1ccc(NC(=O)N(C)C[C@@H]2Oc3c(NS(=O)(=O)c4ccc(Cl)cc4)cccc3C(=O)N([C@@H](C)CO)C[C@H]2C)cc1	·	·	-1	·	·	·
COc1ccc(S(=O)(=O)N(C)C[C@@H]2Oc3ccc(NC(=O)Nc4c(C)noc4C)cc3CC(=O)N([C@@H](C)CO)C[C@@H]2C)cc1	·	·	-2	·	·	·
c1ccc2c(c1)[nH]c1nc(SCCN3CCOCC3)nnc12	14	0	·	·	·	·
N#Cc1cccc(-c2ccc(C3[C@H]4CNC[C@@H]3N4C(=O)Nc3ccc(F)cc3)cc2)c1 (some centres not stated)	·	·	-2	·	·	·
CCc1nc(NCCC(C)C)c2nnn(Cc3ccccc3)c2n1	2	0	-10	·	·	·
Cc1cc(NS(=O)(=O)c2ccc(Nc3nc(-c4ccc(O)cc4)cs3)cc2)no1	-7	5.7*	·	11*	-1	0
O=C1CC(SCc2nc3ccccc3[nH]2)C(=O)N1c1cccc(F)c1 (configuration not stated)	3	26*	1	23*	17*	10
O=c1[nH]c(COc2ccc(Br)cc2Cl)nc2ccccc12	0	6.2*	-1	30*	3	14
CCCC#Cc1cnc2c(c1)C(=O)N([C@@H](C)CO)C[C@H](C)[C@@H](CN(C)C(=O)Cc1ccncc1)O2	·	·	8	·	·	·
C[C@@H]1CN([C@@H](C)CO)C(=O)c2cc(NC(=O)Nc3cccc4ccccc34)ccc2O[C@@H](C)CCCCO[C@H]1CN(C)CC1CCCCC1	·	·	-4	·	·	·
O=C1CC(SCc2nc3ccccc3[nH]2)C(=O)N1c1ccc(Cl)cc1 (configuration not stated)	6	5.7*	·	5.7*	-2	0
CCCNC(=O)N[C@H]1CC[C@H](CC(=O)N2CCN(C)CC2)O[C@H]1CO	·	·	3	·	·	·
Cc1ccc(NC(=O)CN2CC(C)SC2=NC2CCCCC2)cc1 (configuration not stated)	-4	12*!	2	25*	4	6
CCCCc1c(-c2ccccc2OC)ncn1CCc1cccc(Cl)c1	·	5.8*	5	16*	36*	5
N#C[C@H]1[C@H](c2ccccc2C2=CCCC2)[C@H](CO)N1C(=O)NC1CCCCC1	·	·	-6	·	·	·
Cc1cc(C(=O)Nc2cccc3c2O[C@@H](CN(C)S(=O)(=O)c2ccc(F)cc2)[C@@H](C)CN([C@@H](C)CO)C3=O)n(C)n1	·	·	-5	·	·	·
O=C(C1CCCC1)N1CC(=O)N2[C@@H](CO)[C@H](c3ccc(C#CCc4ccccc4)cc3)[C@@H]2C1	·	·	7	·	·	·
O=S(=O)(NCc1ccccc1)c1ccc(Cl)cc1	5	0	·	·	·	·
Cc1cc(=O)c2cc(Br)ccc2[nH]1	7	6.0*	·	7.5*	7	8
OC(c1nc2ccccc2[nH]1)C(O)c1nc2ccccc2[nH]1 (configuration not stated)	0	0	2	·	·	·
COc1ccc(NC(=O)Nc2ccc3c(c2)CC(=O)N([C@@H](C)CO)C[C@@H](C)[C@H](CN(C)Cc2ccc(-c4ccccc4)cc2)O3)cc1	·	·	10	·	·	·
CCN(C(=O)Cn1c(=O)oc2cc(S(=O)(=O)N3CCOCC3)ccc21)c1ccccc1	6	4	2	·	·	·
CCO[C@H]1OC(C(=O)NCc2nc3ccccc3[nH]2)=C[C@@H](c2coc3ccccc3c2=O)[C@@H]1CCCO	·	·	-3	·	·	·
CC(C)(C)[C@H]1C=C(C(=O)NCc2nc3ccccc3[nH]2)O[C@@H](OCc2ccc(CO)cc2)C1	-5	62*	3	87*	7	61*
Cc1ccccc1Oc1cc(NC(=O)Cn2cnc([N+](=O)[O-])c2)cc([N+](=O)[O-])c1	-7	9.6*	7	24*	12	17*
SMILES	PDI turbidity	TbMetRS inhib	ERp5 block	TbMetRS confirm	Jurkat tox	TbMetRS FP orth
O=C(O)CCc1ccc(-c2ccc(Br)cc2)n1-c1ccc(O)cc1	3	5.7*	4	16*	-6	7
COc1cccc(N=C2SC(CC(=O)Nc3ccccc3)C(=O)N2Cc2ccccn2)c1 (configuration not stated)	13	6.6*	1	11*	3	9
CCO[C@H]1OC(C(=O)NCc2nc3ccccc3[nH]2)=C[C@@H](c2csc3ccccc23)[C@@H]1CCCO	4	7.6*	3	38*	-1	13
Oc1ccccc1CNc1cnc2ccccc2c1	-1	-1	1	·	·	·
NS(=O)(=O)c1ccc(CNC(=S)Nc2ccc(Cl)c(Cl)c2)cc1	21	2	5	·	·	·
CC(C)C1CC(=O)NC(SCC(=O)Nc2ccc(Br)cc2)=C1C#N (configuration not stated)	21	12*	·	18*	9	7
CCCN1[C@@H]2c3ccc(-c4ccccc4)c(=O)n3C[C@@H]2[C@@H](CO)[C@@H]1C(=O)NCC(F)(F)F	·	·	-8	·	·	·
COCC(=O)Nc1ccc2c(c1)C(=O)N(C)[C@@H]1CC[C@@H](CC(=O)NCc3ccccc3F)O[C@@H]1CO2	·	·	7	·	·	·
CCCCc1c(-c2ccccc2OC)ncn1Cc1ccc(Cl)cc1	·	-1	-3	·	·	·
O=C(CC1SC(=Nc2ccccc2)N(CCc2ccccn2)C1=O)Nc1ccc(F)cc1 (configuration not stated)	19	0	2	·	·	·
Cc1cc(NS(=O)(=O)c2ccc(Nc3nc(-c4ccc(C)c(C)c4)cs3)cc2)no1	11	2	·	·	·	·
O=C(CNS(=O)(=O)c1ccc([N+](=O)[O-])cc1)N/N=C\c1ccc(O)cc1	-5	0	0	·	·	·
CC(C)(C)[C@@H]1C=C(C(=O)N2CCCC2)O[C@H](OCc2ccc(CO)cc2)C1	·	·	6	·	·	·
O=C(O)c1cccc(N2CCCC2)c1	2	0	·	·	·	·

Compound activity (PubChem)
